Columns and labels:
A549 cells = assay: SRB cell growth assay, A549; type: cell-based, human; settings: A549, 72 h
Outline: (§1)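 Cells seeded at 6×10^3–8×10^3 per well, grown overnight, then exposed 72 h to test compound (0, 0.5, 1, 2, 5, 10, 30 µM). Surviving fraction measured by sulforhodamine B protein staining; IC50 calculated from the dose series. Data given as mean ± S.D.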

H157 cells = assay: SRB cell growth assay, H157; type: cell-based, human
Outline: as §1

H1299 cells [1] = assay: SRB cell growth assay, H1299; type: cell-based, human
Outline: as §1

human Bcl-XL protein = human Bcl-XL protein (Homo sapiens, UniProt Q07817); assay: Competition fluorescence polarization assay with Bak BH3 peptide, Bcl-XL; type: binding; settings: purified Bcl-XL 6nM, Bak BH3 peptide 3nM
Bcl2 = Bcl2 (Homo sapiens, UniProt P10415); assay: Competition fluorescence polarization assay with Bak BH3 peptide, Bcl2; type: binding; settings: 0.1~500nM
Mcl-1 = Mcl-1 (Homo sapiens, UniProt Q07820); assay: Competition fluorescence polarization assay with Bak BH3 peptide, Mcl-1; type: binding; settings: 0.1~500nM
Bcl-w = target: T1, Bcl-w (Homo sapiens, UniProt Q92843); assay: Competition fluorescence polarization assay with Bak BH3 peptide, Bcl-w; type: binding; settings: 0.1~500nM
T1 sequence (Q92843 1-193): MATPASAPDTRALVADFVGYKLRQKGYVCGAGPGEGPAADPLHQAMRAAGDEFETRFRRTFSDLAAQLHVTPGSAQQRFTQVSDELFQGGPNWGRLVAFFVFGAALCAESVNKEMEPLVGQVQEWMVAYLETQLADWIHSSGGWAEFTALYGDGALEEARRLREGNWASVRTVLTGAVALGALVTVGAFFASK

Bfl-1/A1 = target: T2, Bfl-1/A1 (Homo sapiens, UniProt Q16548); assay: Competition fluorescence polarization assay with Bak BH3 peptide, Bfl-1/A1; type: binding; settings: 0.1~500nM
T2 sequence (Q16548 1-175): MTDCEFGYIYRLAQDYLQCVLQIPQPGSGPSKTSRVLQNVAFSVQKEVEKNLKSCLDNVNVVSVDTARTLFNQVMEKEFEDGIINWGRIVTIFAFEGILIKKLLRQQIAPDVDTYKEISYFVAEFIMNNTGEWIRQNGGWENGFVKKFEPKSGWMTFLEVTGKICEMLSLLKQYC

[2] = system: H1299 lung cancer xenografts; assay: H1299 lung cancer xenografts in nude mice; type: in vivo; settings: for anti-tumor efficacy compared with ABT-737: 30mg/kg/d i.p. for 14 days
Nu/Nu nude mice [3] = assay: In vivo toxicity: body weight, blood analysis, histopathology; settings: for platelet reduction compared with ABT-737: 30mg/kg/d i.p. for 14 days
Outline: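 Nu/Nu mice given test compound i.p. daily at various doses (dose-finding: 10–50 mg/kg/d up to 25 days, 6 mice/dose; xenograft mice: 30 mg/kg/d for 14 days). Body weight recorded every other day. Terminal cardiac-puncture blood (250 µL, EDTA) under anaesthesia analyzed for WBC, RBC, platelets, ALT, AST, BUN. Organs examined by H&E histology.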

[4] = system: normal human bronchial epithelial cells (BEAS-2B); assay: Cytotoxicity in lung cancer cells versus normal bronchial epithelial cells; type: cell-based
Outline: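 Cells were seeded at 6×10^3–8×10^3 per well, grown overnight, then treated 72 h. Surviving fraction read by sulforhodamine B protein-stain assay. BEAS-2B and A549 were kept in DMEM/F-12 with 10% FBS, and H1299 in RPMI 1640 with 5% FBS plus 5% bovine serum. Lung cancer lines received 0, 0.5, 1, 2, 5, 10 or 30µM.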

H1299 cells [5] = assay: Colony formation assay in Bcl-XL shRNA H1299 cells; type: cell-based, human
[6] = system: A549-P and A549-IRR cells; assay: Cell growth of A549-P and A549-IRR cells; type: cell-based, human; settings: colony formation 10 days, SRB 72h
Bcl-XL/Bak = Bcl-XL/Bak (Homo sapiens, UniProt Q07817); assay: Co-immunoprecipitation of Bcl-XL/Bak in H1299 cells; type: cell-based; settings: 0.1–5µM, 24 h
Outline: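 H1299 cells treated 24 h with test compound at 0.1–5 µM. Lysates were immunoprecipitated with a Bcl-XL antibody (normal IgG as IP control), and co-precipitated Bak and Bcl-XL were detected by Western blot. Total-lysate Bcl-XL and Bak levels were also blotted.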

Bcl-XL/Bax = Bcl-XL/Bax (Homo sapiens, UniProt Q07817); assay: Bcl-XL/Bax complex disruption in cells; type: cell-based
Bak = Bak oligomerization; type: cell-based, human; settings: H1299 cells, BMH cross-linking
Outline: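 H1299 cells exposed to increasing test compound concentrations (0.1–5µM) for 24 h. Mitochondria isolated by subcellular fractionation and taken up in PBS (pH7.2) conjugation buffer. BMH and EDTA added to cross-link Bak sulfhydryls, 1 h at room temperature, then DTT quench for 15 min at room temperature. Products resolved by SDS-PAGE and Western blotted with anti-Bak.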

Cyt c release = assay: Cytochrome c release from mitochondria in H1299 cells; type: cell-based, human
Outline: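 Test compound given to H1299 cells at increasing concentrations (0.1–5µM) for 24 h. Subcellular fractionation separated mitochondrial and cytosolic fractions. Cytochrome c detected in the fractions by Western blot, with prohibitin as the mitochondrial marker.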

[7] = system: A549-P and A549-IRR xenografts; assay: A549-P and A549-IRR lung cancer xenografts in mice; type: in vivo
Nu/Nu nude mice [8] = settings: mouse, in vivo, ip
Nu/Nu nude mice [9] = assay: Maximum tolerated dose

Bcl2, sequence (P10415 whole entry): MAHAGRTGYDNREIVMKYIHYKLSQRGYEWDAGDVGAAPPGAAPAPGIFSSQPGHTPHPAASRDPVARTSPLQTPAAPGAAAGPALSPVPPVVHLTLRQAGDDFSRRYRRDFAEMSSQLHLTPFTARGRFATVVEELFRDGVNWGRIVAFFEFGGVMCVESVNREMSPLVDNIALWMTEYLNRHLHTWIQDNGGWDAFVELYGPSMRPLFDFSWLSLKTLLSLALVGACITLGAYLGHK
Mcl-1, sequence (Q07820 whole entry): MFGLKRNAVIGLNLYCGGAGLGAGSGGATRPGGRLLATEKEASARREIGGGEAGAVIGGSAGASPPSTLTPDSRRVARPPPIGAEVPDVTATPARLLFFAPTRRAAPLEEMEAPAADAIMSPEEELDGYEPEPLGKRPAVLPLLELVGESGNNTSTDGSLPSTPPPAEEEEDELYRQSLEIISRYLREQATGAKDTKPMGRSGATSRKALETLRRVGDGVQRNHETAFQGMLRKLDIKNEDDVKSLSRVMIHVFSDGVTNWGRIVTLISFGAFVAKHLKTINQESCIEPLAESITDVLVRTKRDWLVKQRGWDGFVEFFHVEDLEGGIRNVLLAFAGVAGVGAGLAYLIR
human Bcl-XL protein, sequence (Q07817 whole entry): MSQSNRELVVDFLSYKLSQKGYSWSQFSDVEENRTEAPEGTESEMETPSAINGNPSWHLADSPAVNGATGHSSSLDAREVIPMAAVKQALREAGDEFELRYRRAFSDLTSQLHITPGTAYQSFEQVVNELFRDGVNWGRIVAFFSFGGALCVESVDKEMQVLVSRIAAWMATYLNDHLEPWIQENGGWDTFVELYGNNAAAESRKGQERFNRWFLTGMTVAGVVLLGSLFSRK
Bcl-XL/Bax, sequence (Q07817 whole entry): as above
Bcl-XL/Bak, sequence (Q07817 whole entry): as above

Structure (SMILES) | IC50 (A549 cells; SRB assay) | IC50 (H157 cells; H157, 72 h, SRB assay) | IC50 (H1299 cells [1]; H1299, 72 h, SRB assay) | Ki (human Bcl-XL protein) | binding affinity with Bcl2 (Bcl2) | binding affinity with Mcl-1 (Mcl-1) | binding affinity with Bcl-w (Bcl-w) | binding affinity with Bfl-1/A1 (Bfl-1/A1) | anti-tumor efficacy compared with ABT-737 ([2]; H1299 xenografts) | platelet reduction compared with ABT-737 (Nu/Nu nude mice [3]) | cytotoxicity against lung cancer cells compared to normal human bronchial epithelial cells [4] | sensitivity of H1299 cells after depletion of endogenous Bcl-XL (H1299 cells [5]) | sensitivity of A549-P and A549-IRR cells [6] | further results
CN(C)CC[C@H](CSc1ccccc1)Nc1ccc(S(=O)(=O)NC(=O)c2ccc(N3CCN(Cc4ccccc4-c4ccc(Cl)cc4)CC3)cc2)cc1[N+](=O)[O-] [ABT-737, reference compound] | – | – | – | – | – | – | – | – | – | – | – | – | – | IC50 (A549 cells; Homo sapiens): 19.4 ± 1.23 µM; IC50 (H157 cells; Homo sapiens, NCI-H157, 72 h): 27.6 ± 1.49 µM; IC50 (H1299 cells [1]; Homo sapiens, NCI-H1299, 72 h): 40500 ± 3560 nM
CCOc1ccc2nc3cc(N=Nc4ccc(N)nc4N)ccc3c(N)c2c1 [BXI-61] | 3.17 ± 0.28 µM | 5.71 ± 0.49 µM | 1790 ± 120 nM | 14.8 ± 1.54 nM | very low binding affinities | very low binding affinities | very low binding affinities | very low binding affinities | more potent efficacy against human lung cancer than ABT-737 | less effect on platelet than ABT-737 | relatively selective cytotoxicity | significantly reduced the sensitivity | remained sensitive | potency against lung cancer in vivo ([2]; 40mg/kg/d): high potency against lung cancer; normal tissue toxicities (Nu/Nu nude mice [3]; 40mg/kg/d): without significant normal tissue toxicities except for a slight decrease in platelets
CCOc1ccc(-c2nc3ccc(-c4nc5ccc(N6CCN(C)CC6)cc5[nH]4)cc3[nH]2)cc1 [BXI-72] | 0.68 ± 0.08 µM | 1.87 ± 0.16 µM | 490 ± 120 nM | 0.9 ± 0.15 nM | very low binding affinities | very low binding affinities | very low binding affinities | very low binding affinities | more potent efficacy against human lung cancer than ABT-737 | less effect on platelet than ABT-737 | relatively selective cytotoxicity | significantly reduced the sensitivity | remained sensitive | effect on established lung cancer xenografts ([2]; H1299 xenografts, 10, 20 and 30mg/kg/d i.p. for 14 days): dose-dependent regression; apoptosis in tumor tissues (active caspase 3 IHC) ([2]; H1299 xenografts, 10-30mg/kg/d i.p. 14 days): dose-dependent apoptosis; liver histology (Nu/Nu nude mice [3]; 50mg): hepatocellular necrosis; ALT, AST, BUN, WBC and RBC (Nu/Nu nude mice [3]; 10–30mg/kg/d): no significant increases in ALT, AST and BUN or decreases in WBC and RBC; histopathology of normal tissues (Nu/Nu nude mice [3]; 10–30mg/kg/d): no evidence of normal tissue toxicities; body weight (Nu/Nu nude mice [3]; 20–30mg/kg): well tolerated without weight loss; ALT, AST and BUN (Nu/Nu nude mice [3]; 40–50mg/kg/d for two weeks): increases in ALT, AST and BUN; platelets (Nu/Nu nude mice [3]; increased doses of BXI-72, mice): dose-dependent reduction of platelets; Bcl-XL/Bak dissociation (Bcl-XL/Bak): dose-dependent Bcl-XL/Bak dissociation; Bcl-XL/Bax complexes (Bcl-XL/Bax): disrupts Bcl-XL/Bax complexes; Bak oligomerization (Bak): facilitated the formation of Bak dimers, trimers and multimers; Cyt c release from mitochondria (Cyt c release): facilitate Cyt c release from mitochondria; effect on tumors derived from A549-P and A549-IRR cells ([7]; 20mg/kg/d ×18): repressed tumors derived from both A549-P and A549-IRR cells; normal tissue toxicities ([7]; A549 xenograft mice, 20mg/kg/d): no significant normal tissue toxicities; maximum tolerated dose (MTD) (Nu/Nu nude mice [8]): 30~40 mg/kg/d; lethality (Nu/Nu nude mice [9]; 50mg/kg/d i.p., six mice, within 10 days): uniformly lethal; death (Nu/Nu nude mice [9]; 10 to 30mg/kg/d i.p., after 25 days of daily administration): no death recorded

Source: article PMC3774010 (Cancer research, 2013)
